# Results from PubChem BioAssay.
# Active and inactive are the calls of the source.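 Rule for the calls, unless noted: active = GFP response above 150% of the DMSO level; inconclusive = fewer than 70 events counted for a yeast strain; inactive = the rest.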
# Tests used:
# [1] = RPL19A-GFP modulators, yeast TOR pathway, confirmation, cell-based, S. cerevisiae, flow cytometry, cherry picks, mother/daughter gates (AID 2270;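 active = GFP response below 50% of the DMSO control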); conditions: S. cerevisiae RPL19A-GFP strain, 3 h, at 10 µM, stronger effect = lower value, 100 = same GFP as DMSO wells
# [2] = LAP4-GFP expression modulators in yeast, confirmation, cell-based, cherry picks, flow cytometry, mother/daughter gates (AID 2271;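 active = GFP response above 150% of the DMSO control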;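 note: ratio of sample to DMSO plate mean so 100% equals DMSO level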); conditions: S. cerevisiae LAP4-GFP strain, 3 h, at 10 µM, stronger effect = higher value, 100 means same as DMSO control
# Outline: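 Measured by: GFP by flow cytometry. Test system: GFP-fusion yeast strain. Input: yeast cells seeded at OD600 of 0.2. Timing: 30 °C, 3 h compound incubation, rotating. Buffer or medium: synthetic complete medium for yeast. Benchmarks: DMSO-only negative wells, rapamycin 400 ng/mL positive wells. Compound: 10 µM single dose.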
# [3] = modulators of MEP2-GFP levels in yeast, confirmation, S. cerevisiae, flow cytometry GFP, cherry picks (AID 2272;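 active = GFP response above 150% of the DMSO control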;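 note: ratio of well signal to plate DMSO mean so 100% equals DMSO level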); conditions: S. cerevisiae MEP2-GFP strain, 3 h, at 10 µM, stronger effect = higher value
# [4] = AGP1-GFP expression modulators, hit retest, confirmation, cell-based, flow cytometry, S. cerevisiae, cherry picks (AID 2273);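 note: median GFP channel fluorescence over the whole cell population gate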; conditions: S. cerevisiae AGP1-GFP strain, 3 h, at 10 µM
# [5] = modulators of CIT2-GFP expression in yeast, confirmation, S. cerevisiae, GFP fusion, cherry picks, mother/daughter gates (AID 2274); conditions: S. cerevisiae CIT2-GFP strain, flow cytometry, 3 h, at 10 µM, stronger effect = higher value
# [6] = measured here: daughter cell gate
# [7] = measured here: mother cell gate
# [8] = measured here: daughter cell gate response
# [9] = measured here: mother cell gate response
Compound,GFP response vs DMSO [1],"GFP response vs DMSO [1, 6] [%]","GFP response vs DMSO [1, 7] [%]",GFP response relative to DMSO [2],"GFP response relative to DMSO [2, 8] [%]","GFP response relative to DMSO [2, 9] [%]",GFP response vs DMSO [3],"GFP response, % of DMSO [4]","GFP response, % of DMSO [5]","GFP response, % of DMSO [5, 6] [%]","GFP response, % of DMSO [5, 7] [%]"
Oc1c(CN2CCN(c3ccccc3)CC2)cc(Br)c2cccnc12,99.6% (inactive),101,95.9,220% (active),168,231,153% (inactive),81.5% (inactive),103% (inactive),99.1,93.8
Cc1c(O)ccc(C(=O)CN2CCN(c3ccc(F)cc3)CC2)c1O,98% (inactive),97.3,96.7,101% (inactive),99,101,106% (inactive),101% (inactive),101% (inactive),99.3,102
CCCc1[nH]nc2c1C(c1ccc(OC)cc1OC)C(C#N)=C(N)O2 (configuration not stated),99.8% (inactive),99.9,99.8,92.8% (inactive),91.2,95.1,105% (inactive),90.4% (inactive),94% (inactive),89.9,91.4
CCn1c(=O)c(C(=O)Nc2ccsc2C(=O)OC)c(O)c2ccccc21,103% (inactive),101,103,93.1% (inactive),92.6,94.1,96.8% (inactive),103% (inactive),100% (inactive),99.2,101
Cc1cc(NCCCn2ccnc2)n2ncc(-c3ccccc3)c2n1,96.6% (inactive),99.1,96.7,95.7% (inactive),94.2,96.2,99% (inactive),104% (inactive),100% (inactive),101,101
O=S(=O)(c1ccccc1)N1N=C(c2ccccc2)CC1c1ccccc1 (configuration not stated),105% (inactive),105,103,97% (inactive),97.5,97.3,112% (inactive),99.4% (inactive),106% (inactive),108,104
CCOc1cc(C)c(S(=O)(=O)N2CCCC2)cc1C,90% (inactive),83.8,91.1,137% (inactive),128,145,92.6% (inactive),94.5% (inactive),78.5% (inactive),72.1,80.9
COc1cc(NC(=O)c2ccccc2)ccc1NC(=O)c1cc2ccccc2o1,98.7% (inactive),98.7,97.8,94.1% (inactive),97.5,92.3,103% (inactive),101% (inactive),100% (inactive),95.8,100
O=C(Nc1nc(-c2ccccc2Cl)cs1)c1cccnc1,100% (inactive),94.7,99.2,97.4% (inactive),95.6,99.3,100% (inactive),89.1% (inactive),99.1% (inactive),94.8,97.7
CCOc1ccc(N2C(=O)CC(SCCN)C2=O)cc1 (configuration not stated),97.6% (inactive),98.9,96.6,97.9% (inactive),99.2,97.2,105% (inactive),92.3% (inactive),98.3% (inactive),99.1,98.5
COC(=O)Nc1ccc2c(c1)N(C(=O)CCN1CCN3CCCC3C1)c1ccccc1CC2 (configuration not stated),102% (inactive),101,102,96.2% (inactive),97.2,99.3,104% (inactive),106% (inactive),104% (inactive),99.7,105
CS(=O)(=O)N1N=C(c2ccco2)CC1c1ccc(Br)cc1 (configuration not stated),98.4% (inactive),98.1,99.2,103% (inactive),104,103,100% (inactive),96.8% (inactive),103% (inactive),103,101
Cc1cc(O)c(C(=O)/C=C/c2ccccc2O)c(=O)o1,101% (inactive),98.9,101,119% (inactive),109,125,105% (inactive),90.2% (inactive),89.8% (inactive),91.7,86.7
Cc1ccc(-c2csc(NC(=O)c3cccs3)n2)cc1,98.8% (inactive),93.9,99.6,105% (inactive),99.1,107,112% (inactive),98% (inactive),94.4% (inactive),90.2,94.4
Cc1ccc2nc(Cl)c3nnnn3c2c1,66.6% (inactive),58.4,56.7,281% (active),153,270,152% (inactive),109% (inactive),82.8% (inactive),84.8,72.3
CNc1nc(-c2ccccc2)cc(C(F)(F)F)c1C#N,97.4% (inactive),95.3,92.9,96.2% (inactive),95.6,93.1,104% (inactive),102% (inactive),102% (inactive),99.7,98.7
O=C(c1cccc(COCC(F)(F)C(F)F)c1)N1CCN(c2ccccc2)CC1,101% (inactive),101,102,100% (inactive),97.9,97.5,104% (inactive),102% (inactive),97.8% (inactive),96.4,98
Cc1cccn2c(=O)c(/C=C(\C#N)C(=O)NCc3ccco3)c(N3CCC(C(N)=O)CC3)nc12,89.5% (inactive),90.9,91.4,99.8% (inactive),99.7,100,103% (inactive),101% (inactive),92.2% (inactive),95.2,92.8
CCN(CC)C(=O)c1ccc2c3c(cccc13)C(=O)N(CCc1ccc(OC)c(OC)c1)C2=O,98.8% (inactive),99.3,98.8,108% (inactive),97.9,109,99.5% (inactive),95.2% (inactive),96.4% (inactive),98.3,94.5
Cc1cc(N2CCOCC2)n2nc(C)c(-c3ccccc3)c2n1,103% (inactive),100,102,98.2% (inactive),95.9,97.3,101% (inactive),101% (inactive),98.8% (inactive),97.4,98.1
Cc1ccc(-c2csc3ncn(Cc4ccc(C(=O)O)cc4)c(=O)c23)cc1C,98.8% (inactive),97.3,99,117% (inactive),114,120,105% (inactive),116% (inactive),106% (inactive),105,107
COc1ccc(Sc2ncnc3onc(C)c23)cc1,96.7% (inactive),96.1,95.4,118% (inactive),113,120,103% (inactive),99.1% (inactive),95.8% (inactive),99.3,96
CCCCc1nnc(NC(=O)c2nc3nccc(C)n3n2)s1,98.7% (inactive),98.3,99.8,96.5% (inactive),95,96.5,106% (inactive),104% (inactive),109% (inactive),109,110
Brc1ccc2c(c1)OCCOCCOc1cc(Br)ccc1OCCOCCOCCO2,99% (inactive),98.4,96.9,126% (inactive),123,126,111% (inactive),92.7% (inactive),96.9% (inactive),97.2,93.8
Cc1c(O)ccc(/C=N/Nc2nc(-c3cccnc3)nc3ccccc23)c1O,97.4% (inactive),95.9,98.5,97.4% (inactive),92.5,103,102% (inactive),93.9% (inactive),99.1% (inactive),96.5,98.7
COc1ccc(NC(=O)CCc2nc(-c3ccccc3F)no2)cc1,95.6% (inactive),95.9,93.1,106% (inactive),101,106,101% (inactive),97.7% (inactive),97.2% (inactive),95.8,94.9
Cc1nc2ccccc2c(=O)n1/N=C/c1ccc([N+](=O)[O-])o1,104% (inactive),108,104,121% (inactive),120,121,116% (inactive),102% (inactive),121% (inactive),128,115
